ChEMBL document CHEMBL1144302, “Triaryl bis-sulfones as a new class of cannabinoid CB2 receptor inhibitors: identification of a lead and initial SAR studies” (Bioorg Med Chem Lett, 2005)

How the values were obtained:
[1] = Binding affinity for cannabinoid receptor 2 was determined by using [35S]GTP-gamma-S, as radioligand; type: functional, Homo sapiens
Procedure, shortened: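 Human CB2 co-expressed with Gαi3 and β1γ2 in Sf9 cell membranes (7–14 pmol/mg receptor). Triplicate serial dilutions were incubated with membranes, 0.3 nM [35S]GTPγS and GDP in 20 mM HEPES, 100 mM NaCl, 5 mM MgCl2, 0.2% (w/v) lipid-free BSA, pH 7.4, for 30 min at 30°C. Reactions were stopped by filtration, and filters were washed 10× at room temperature with 20 mM HEPES/10 mM sodium pyrophosphate. Bound label was counted by liquid scintillation.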

[2] = biological target: Cannabinoid receptor (Homo sapiens) (UniProt P34972+P21554); experiment: Selectivity of cannabinoid receptor 2 over cannabinoid receptor 1; type: protein assay
Cannabinoid receptor (Homo sapiens), sequence (P21554 whole entry, looked up): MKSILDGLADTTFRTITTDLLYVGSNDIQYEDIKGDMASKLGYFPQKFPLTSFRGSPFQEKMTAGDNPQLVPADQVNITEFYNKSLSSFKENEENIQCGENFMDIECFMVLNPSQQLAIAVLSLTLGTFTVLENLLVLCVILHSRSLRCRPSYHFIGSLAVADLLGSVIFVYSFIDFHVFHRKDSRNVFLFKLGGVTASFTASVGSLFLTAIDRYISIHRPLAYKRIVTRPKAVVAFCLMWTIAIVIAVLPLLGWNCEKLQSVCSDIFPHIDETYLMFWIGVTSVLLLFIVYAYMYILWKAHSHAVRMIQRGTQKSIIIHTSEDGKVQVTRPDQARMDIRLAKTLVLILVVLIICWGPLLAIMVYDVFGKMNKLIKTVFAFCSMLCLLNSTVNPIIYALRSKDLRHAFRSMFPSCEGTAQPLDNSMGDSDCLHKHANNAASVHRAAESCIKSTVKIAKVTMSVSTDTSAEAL
Cannabinoid receptor (Homo sapiens), sequence (P34972 whole entry, looked up): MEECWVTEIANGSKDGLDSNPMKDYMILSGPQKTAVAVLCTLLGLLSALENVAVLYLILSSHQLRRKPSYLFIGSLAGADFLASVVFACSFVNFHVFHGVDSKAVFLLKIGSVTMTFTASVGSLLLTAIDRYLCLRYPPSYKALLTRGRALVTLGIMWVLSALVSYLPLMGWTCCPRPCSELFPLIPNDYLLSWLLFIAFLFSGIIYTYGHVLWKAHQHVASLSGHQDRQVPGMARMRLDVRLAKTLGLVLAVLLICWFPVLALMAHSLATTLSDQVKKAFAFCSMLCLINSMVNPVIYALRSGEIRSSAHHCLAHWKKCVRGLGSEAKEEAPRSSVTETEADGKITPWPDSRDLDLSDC

[3] = biological target: Cannabinoid receptor 1 (Homo sapiens, UniProt P21554); experiment: Binding affinity for cannabinoid receptor 1
Cannabinoid receptor 1, sequence (P21554 whole entry): as the sequence (P21554 whole entry, looked up) above

[4] = biological target: Cannabinoid receptor 2 (Homo sapiens, UniProt P34972); experiment: Binding affinity for human cannabinoid receptor 2 was determined by using [3H]CP-55940 as radioligand
Cannabinoid receptor 2, sequence (P34972 whole entry): as the sequence (P34972 whole entry, looked up) above

SMILES	Ki [1]	Selectivity [2]	Ki [3]	Ki [4]
COc1ccc(S(=O)(=O)c2cc(OC)ccc2S(=O)(=O)c2ccc([C@H](C)NS(=O)(=O)Cc3ccccc3)cc2)cc1	160 nM	0.5	79 nM	–
CCCNC(=O)N[C@@H](C)c1ccc(S(=O)(=O)c2ccc(OC)cc2S(=O)(=O)c2ccc(OC)cc2)cc1	495 nM	145	72100 nM	–
COc1ccc(S(=O)(=O)c2cc(OC)ccc2S(=O)(=O)c2ccc([C@H](C)NC(C)=O)cc2)cc1	7.7 nM	231	1780 nM	–
COc1ccc(C(=O)N[C@@H](C)c2ccc(S(=O)(=O)c3ccc(OC)cc3S(=O)(=O)c3ccc(OC)cc3)cc2)cc1	1260 nM	0.9	1170 nM	–
COc1ccc(S(=O)(=O)c2cc(OC)ccc2S(=O)(=O)c2ccc([C@H](C)NC(=O)c3ccc(C)cc3)cc2)cc1	289 nM	3	884 nM	–
CCC(=O)N[C@@H](C)c1ccc(S(=O)(=O)c2ccc(OC)cc2S(=O)(=O)c2ccc(OC)cc2)cc1	29 nM	122	3560 nM	–
COc1ccc(S(=O)(=O)c2cc(OC)ccc2S(=O)(=O)c2ccc([C@H](C)NC(=O)Nc3ccc(C)cc3)cc2)cc1	802 nM	125	100000 nM	–
CCCC(=O)N[C@@H](C)c1ccc(S(=O)(=O)c2ccc(OC)cc2S(=O)(=O)c2ccc(OC)cc2)cc1	6.2 nM	189	1170 nM	–
COc1ccc(S(=O)(=O)c2cc(OC)ccc2S(=O)(=O)c2ccc([C@H](C)NS(=O)(=O)c3ccccc3)cc2)cc1	239 nM	3.6	855 nM	–
COc1ccc(S(=O)(=O)c2cc(OC)ccc2S(=O)(=O)c2ccc([C@H](C)NC(=O)C3CC3)cc2)cc1	15.7 nM	676	10600 nM	–
COc1ccc(S(=O)(=O)c2cc(OC)ccc2S(=O)(=O)c2ccc([C@H](C)NS(C)(=O)=O)cc2)cc1	0.4 nM	2260	905 nM	–
COc1ccc(S(=O)(=O)c2cc(OC)ccc2S(=O)(=O)c2ccc([C@H](C)NS(=O)(=O)c3ccc(Cl)c(Cl)c3)cc2)cc1	2480 nM	0.05	117 nM	–
COc1ccc(S(=O)(=O)c2cc(OC)ccc2S(=O)(=O)c2ccc([C@H](C)NC(=O)Cc3ccccc3)cc2)cc1	412 nM	1.2	478 nM	–
CCCCS(=O)(=O)N[C@@H](C)c1ccc(S(=O)(=O)c2ccc(OC)cc2S(=O)(=O)c2ccc(OC)cc2)cc1	41 nM	27	1130 nM	–
COc1ccc(S(=O)(=O)c2cc(OC)ccc2S(=O)(=O)c2ccc([C@H](C)NC(=O)C(F)(F)F)cc2)cc1	0.3 nM	783	235 nM	–
COc1ccc(S(=O)(=O)c2ccc([C@H](C)NC(=O)C(F)(F)F)cc2)cc1	31 nM	–	–	–
CCS(=O)(=O)N[C@@H](C)c1ccc(S(=O)(=O)c2ccc(OC)cc2S(=O)(=O)c2ccc(OC)cc2)cc1	1 nM	1510	1970 nM	–
COc1ccc(S(=O)(=O)c2cc(OC)ccc2S(=O)(=O)c2ccc([C@H](C)NS(=O)(=O)c3ccc(C)cc3)cc2)cc1	495 nM	3.9	1920 nM	–
COc1ccc(S(=O)(=O)c2cc(OC)ccc2S(=O)(=O)c2ccc([C@H](C)NC(=O)C(C)(C)C)cc2)cc1	38.6 nM	60	2310 nM	–
COc1ccc(C(=O)c2c(C)n(CCN3CCOCC3)c3cc(I)ccc23)cc1	–	–	–	31.2 nM
COc1ccc(S(=O)(=O)c2cc(OC)ccc2S(=O)(=O)c2ccc([C@H](C)NC(=O)c3ccc(Cl)c(Cl)c3)cc2)cc1	167 nM	0.5	84 nM	–
COc1ccc(S(=O)(=O)c2cc(OC)ccc2S(=O)(=O)c2ccc([C@H](C)NC(=O)Nc3ccc(F)cc3)cc2)cc1	1140 nM	15	17600 nM	–
